Data reported in ChEMBL document CHEMBL2412994, “Solid phase synthesis of Smac/DIABLO-derived peptides using a 'Safety-Catch' resin: identification of potent XIAP BIR3 antagonists” (Bioorg Med Chem, 2013).
Calls of active or inactive are those of the source. The rule behind the calls is not given here. Square brackets hold non-standard residues; d marks the D form. Peptide text beside a SMILES is read from it. Phg = N[C@H](C(=O)O)c1ccccc1; NMeA = CN[C@@H](C)C(=O)O

How the values were obtained:
[1] = test system: MDA-MB-231; assay: Cytotoxicity against human MDA-MB-231 cells assessed as cell viability after by MTT assay; format: functional
Procedure, shortened: (§1)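 MTT viability assay. MDA-MB-231 cells were seeded at 1 × 10⁴ cells/well and MCF-7 cells at 2 × 10⁴ cells/well, then held 24 h at 37 °C in 5% CO₂. Medium was replaced with treatments; vehicle controls received matched DMSO. After 72 h, MTT (10 mg/ml stock) was added for 2 h in the dark. Formazan was dissolved in DMSO and read at 550 nm. Viability relative to untreated control at 100 µM.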

[2] = test system: MCF7; assay: Cytotoxicity against human MCF7 cells assessed as cell viability after by MTT assay; format: functional; procedure, shortened: as §1
[3] = molecular target: E3 ubiquitin-protein ligase XIAP (Homo sapiens, UniProt P98170); assay: Binding affinity to XIAP BIR3-domain (unknown origin)
E3 ubiquitin-protein ligase XIAP, sequence (P98170 whole entry): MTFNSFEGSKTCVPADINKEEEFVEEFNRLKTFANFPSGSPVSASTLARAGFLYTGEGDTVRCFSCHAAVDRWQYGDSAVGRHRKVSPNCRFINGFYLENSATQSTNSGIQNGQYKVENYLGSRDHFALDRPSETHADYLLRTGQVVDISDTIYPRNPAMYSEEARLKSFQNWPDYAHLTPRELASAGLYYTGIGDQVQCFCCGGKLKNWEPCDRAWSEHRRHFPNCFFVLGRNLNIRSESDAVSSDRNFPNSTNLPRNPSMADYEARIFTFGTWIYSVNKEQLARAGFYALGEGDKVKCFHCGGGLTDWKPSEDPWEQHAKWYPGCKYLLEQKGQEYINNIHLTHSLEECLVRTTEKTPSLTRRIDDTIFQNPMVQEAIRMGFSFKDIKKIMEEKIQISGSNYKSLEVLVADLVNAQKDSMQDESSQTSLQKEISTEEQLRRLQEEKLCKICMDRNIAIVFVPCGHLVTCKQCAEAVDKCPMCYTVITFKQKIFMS

Kd [3] [nM]	Compound	Activity [1]	Activity [2]
–	CN[C@@H](C)C(=O)N[C@H](C(=O)N1C[C@H](Oc2ccccc2)C[C@H]1C(=O)NC(c1ccccc1)c1ccccc1)C(C)(C)C	50.3%	58.6%
–	CN[C@@H](C)C(=O)N[C@H](C(=O)N1C[C@H](c2ccccc2)C[C@H]1C(=O)N[C@@H]1CCCc2ccccc21)C(C)(C)C	54.6%	79.4%
60	H-AVPFY-NH2	inactive	inactive
–	CN[C@@H](C)C(=O)N[C@H](C(=O)N1C[C@H](c2ccccc2)C[C@H]1C(=O)NC(c1ccccc1)c1ccccc1)C(C)(C)C	50.1%	62.3%
40	CN[C@@H](C)C(=O)N[C@H](C(=O)N1CCC[C@H]1C(=O)N[C@@H](Cc1ccccc1)C(=O)N[C@@H](Cc1ccc(O)cc1)C(N)=O)C(C)C (H-[NMeA]VPFY-NH2)	inactive	inactive
–	CN[C@@H](C)C(=O)N[C@H](C(=O)N1C[C@H](Oc2ccccc2)C[C@H]1C(=O)N[C@@H]1CCCc2ccccc21)C(C)(C)C	58.1%	70.8%
30	CC(C)[C@H](NC(=O)[C@H](C)N)C(=O)N1CCC[C@H]1C(=O)N[C@H](C(=O)N[C@@H](Cc1ccc(O)cc1)C(N)=O)c1ccccc1 (H-AVP[Phg]Y-NH2)	inactive	inactive
